Common to all, as to format: functional, organism-based
Assay [1] has as its system Plasmodium falciparum. Description: Antimalarial activity against Plasmodium falciparum at the ring stage infected in human erythrocytes assessed as growth inhibition by microscopic analysis using giemsa staining.
Assay [2] concerns Plasmodium falciparum. Briefly: Antimalarial activity against Plasmodium falciparum trophozoites infected in human erythrocytes assessed as growth inhibition by microscopic analysis using giemsa staining. A digest of the protocol: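 Fresh field isolates from uncomplicated malaria patients in Papua, with leukocytes removed on CF11. Cells were kept at 2% hematocrit in RPMI 1640 + 10% AB+ human serum on predosed plates with 11 two-fold drug dilutions, in a candle jar at 37.5°C for 21–46 h. Harvest was when >40% of control rings reached schizont.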

The test system of assay [3] is Plasmodium vivax. Description: Antimalarial activity against Plasmodium vivax trophozoites infected in human erythrocytes assessed as growth inhibition by microscopic analysis using giemsa staining. In a few lines:
(§1)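 P. vivax field isolates from Papuan patients, leukocyte-depleted on CF11, were placed in McCoy's 5A + 20% AB+ serum at 2% hematocrit. Plates held 11 two-fold drug dilutions, incubated in a candle jar at 37.5°C until >40% of control rings were mature schizonts. Giemsa thick films were read for schizonts (≥5 chromatin dots/200 parasites) relative to control. IC50 used an inhibitory sigmoid Emax model, accepting fits with Emax/E0 within 15%.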

In assay [4] the test system is Plasmodium falciparum. Briefly: Antimalarial activity against Plasmodium falciparum infected in human erythrocytes assessed as growth inhibition by microscopic analysis using giemsa staining.
Assay [5] relates to Plasmodium vivax. Description: Antimalarial activity against Plasmodium vivax infected in human erythrocytes assessed as growth inhibition by microscopic analysis using giemsa staining. In a few lines:
as §1

Assay [6] has as its system Plasmodium vivax. Briefly: Antimalarial activity against Plasmodium vivax with >50% parasites at ring stage infected in human erythrocytes assessed as growth inhibition after 30 to 50 hrs by microscopic analysis using giemsa staining. In a few lines:
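Post hoc subset of P. vivax isolates with >50% ring stage at enrollment and assay duration of 30–50 h. Culture was in McCoy's 5A + 20% AB+ serum, 2% hematocrit, 11 two-fold drug dilutions, candle jar, 37.5°C.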

Assay [7] concerns Plasmodium vivax. Description: Antimalarial activity against Plasmodium vivax at the ring stage infected in human erythrocytes assessed as growth inhibition by microscopic analysis using giemsa staining. A digest of the protocol:
as §1

SMILES strings stand for the structures.

This passage reports IC50 results from ChEMBL document CHEMBL1671768, “In vitro activity of pyronaridine against multidrug-resistant Plasmodium falciparum and Plasmodium vivax” (Antimicrob Agents Chemother, 2010).

On to `CCN(CC)Cc1cc(Nc2ccnc3cc(Cl)ccc23)ccc1O`, for which the IC50 – broadly, the concentration that inhibits the measured activity by half – in assay [1] was 8.1 nM; in assay [2], 12.6 nM; in assay [3] it was 25.2 nM; in assay [4] it was 5.7 nM; in assay [5], 14 nM; in assay [6], 12 nM.
Take `C[C@H]1[C@H](OC(=O)CCC(=O)O)O[C@@H]2O[C@@]3(C)CC[C@H]4[C@H](C)CC[C@@H]1[C@@]24OO3` [ARTESUNATE]: the half-maximal inhibitory concentration (IC50) in assay [4] stood at 0.68 nM; in assay [5] it was 1.03 nM; in assay [6] it was 1.27 nM.
Turning to `CCN(CC)CCCC(C)Nc1ccnc2cc(Cl)ccc12` (stereo not given) [CHLOROQUINE], the figures for the half-inhibitory concentration (IC50) in assay [7], in assay [3] and in assay [5] were 49.2 nM, 2430 nM and 142 nM, respectively.
As for `OC(c1cc(C(F)(F)F)nc2c(C(F)(F)F)cccc12)C1CCCCN1` (stereo not given) [MEFLOQUINE], the IC50 in assay [2] was found to be 8.5 nM; in assay [7] it was 7.9 nM; in assay [5], 12.1 nM; in assay [6], 8 nM.
Consider `Clc1ccc2c(N3CCN(CCCN4CCN(c5ccnc6cc(Cl)ccc56)CC4)CC3)ccnc2c1` [PIPERAQUINE], for which the IC50 in assay [1] amounted to 11.8 nM; in assay [2], 77.2 nM; in assay [7] it was 14 nM; in assay [3], 21.7 nM; in assay [4] it was 17.1 nM; in assay [5] it was 24.8 nM. For the same compound, the half-maximal inhibitory concentration (IC50) in assay [6] is 19.6 nM.
`COc1ccc2nc3cc(Cl)ccc3c(Nc3cc(CN4CCCC4)c(O)c(CN4CCCC4)c3)c2n1` [PYRONARIDINE]: the IC50 was 1.6 nM in assay [1]; 8 nM in assay [2]; 2.5 nM in assay [7]; 4.7 nM in assay [3]; 1.92 nM in assay [4]; 2.58 nM in assay [5]. The IC50 in assay [6] came to 2.4 nM.
